Measurements from ChEMBL document CHEMBL2046296, “Synthesis and antidepressant activity of arylalkanol-piperidine derivatives as triple reuptake inhibitors” (Eur J Med Chem, 2012).

Experiments:
[1] = target: D(3) dopamine receptor (Homo sapiens) (UniProt P35462); test: Displacement of [3H]Methylspiperone from human recombinant dopamine D3 receptor expressed in CHO cells at 10 uM after 60 mins by liquid scintillation counting; format: cell-based
Summary of the method: (§1)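 Radioligand binding panel run by a contract lab (CEREP). Percent inhibition of specific radioligand binding was measured at a single primary test concentration of 10.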

[2] = target: T1, 5-hydroxytryptamine receptor 1A (Homo sapiens) (UniProt P08908); test: Displacement of [3H]8-OH-DPAT from human recombinant 5HT1A receptor expressed in CHO cells at 10 uM after 60 mins by liquid scintillation counting; format: cell-based; summary of the method: as §1
T1 sequence (whole entry): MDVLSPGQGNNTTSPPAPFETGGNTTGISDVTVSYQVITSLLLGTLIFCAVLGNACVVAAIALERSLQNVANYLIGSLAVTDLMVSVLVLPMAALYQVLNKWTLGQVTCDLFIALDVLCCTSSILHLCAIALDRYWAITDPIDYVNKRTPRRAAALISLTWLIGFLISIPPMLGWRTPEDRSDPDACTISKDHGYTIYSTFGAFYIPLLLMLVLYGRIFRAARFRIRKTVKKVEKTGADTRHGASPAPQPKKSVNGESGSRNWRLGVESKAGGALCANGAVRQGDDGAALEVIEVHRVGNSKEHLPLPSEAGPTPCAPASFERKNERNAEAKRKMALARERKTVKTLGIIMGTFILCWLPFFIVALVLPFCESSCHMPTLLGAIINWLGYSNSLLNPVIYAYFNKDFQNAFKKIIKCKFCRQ

[3] = target: Histamine H2 receptor (Homo sapiens) (UniProt P25021); test: Displacement of [I125}APT from histamine H2 receptor at 10 uM; summary of the method: as §1
[4] = target: Histamine H1 receptor (Cavia porcellus) (UniProt P31389); test: Displacement of [3H]Pyrilamin from guinea pig histamine H1 receptor at 10 uM after 10 mins by liquid scintillation counting; summary of the method: as §1
[5] = target: Sodium-dependent serotonin transporter (Homo sapiens, UniProt P31645); test: Inhibition of [3H]serotonin uptake at human SERT expressed in HEK293 cells after 10 min by scintillation counting
[6] = target: Sodium-dependent noradrenaline transporter (Homo sapiens, UniProt P23975); test: Inhibition of [3H]noradrenaline uptake at human NET expressed in HEK293 cells after 10 mins by scintillation counting
[7] = target: Beta-1 adrenergic receptor (Homo sapiens) (UniProt P08588); test: Displacement of [3H](-)CGP12177 beta1 adrenergic receptor at 10 uM; summary of the method: as §1
[8] = tested on: Mus musculus; test: Toxicity in mouse assessed as increase in locomotor activity at 50 mg/kg, po up to 5 mins relative to vehicle treated control; format: organism-based; design: dose 50 mg/kg, route oral; conditions: in vivo
Summary of the method: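 Mice were dosed orally at 50 mg/kg and 30 min later placed singly in new 35×35×35 cm plastic cages under dim light with sound attenuation. Activity was logged by a monitoring apparatus at intervals up to 30 min, and the 5 min point was analysed. Mean ± SEM; one-way ANOVA, Scheffe post hoc, versus control.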

[9] = tested on: Mus musculus; test: Antidepressant activity in mouse assessed as decrease in immobility at 10 mg/kg, po administered 30 mins prior to testing by tail suspension test relative to vehicle control; format: functional; design: scale not given: the % may be the effect or the level left
Summary of the method: (§2)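 Oral doses of 10–50 mg/kg (three doses) were given once, 30 min before testing. Mice were hung by adhesive tape 1 cm from the tail tip, 75 cm above the tabletop. Immobility was recorded for 5 min, scored blind, 10–12 mice per group, against vehicle controls. One-way ANOVA with Scheffe post hoc test; p<0.05 significant.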

[10] = target: 5-hydroxytryptamine receptor 2A (Homo sapiens) (UniProt P28223); test: Displacement of [3H]Ketanserin from human recombinant 5HT2A receptor expressed in CHO cells at 10 uM after 15 mins by liquid scintillation counting; format: cell-based; summary of the method: as §1
[11] = target: 5-hydroxytryptamine receptor 7 (Homo sapiens) (UniProt P34969); test: Displacement of [3H]LSD from human recombinant 5HT7 receptor expressed in CHO cells at 10 uM after 120 mins by liquid scintillation counting; format: cell-based; summary of the method: as §1
[12] = target: Adrenergic receptor alpha-2 (Rattus norvegicus) (UniProt P22086+P19328+P22909); test: Displacement of [3H]RX821002 from rat alpha2 adrenergic receptor at 10 uM after 30 mins by liquid scintillation counting; summary of the method: as §1
[13] = target: Sodium-dependent dopamine transporter (Homo sapiens, UniProt Q01959); test: Inhibition of [3H]dopamine uptake at human DAT expressed in HEK293 cells after 10 mins by scintillation counting
[14] = target: Adrenergic receptor alpha-1 (Rattus norvegicus) (UniProt P15823+P23944+P43140); test: Displacement of [3H]Prazosin from rat alpha1 adrenergic receptor at 10 uM after 60 mins by liquid scintillation counting; summary of the method: as §1
[15] = target: T2, 5-hydroxytryptamine receptor 3A (Homo sapiens) (UniProt P46098); test: Displacement of [3H]BRL43694 from human recombinant 5HT3 receptor expressed in CHO cells at 10 uM after 60 mins by liquid scintillation counting; format: cell-based; summary of the method: as §1
T2 sequence (whole entry): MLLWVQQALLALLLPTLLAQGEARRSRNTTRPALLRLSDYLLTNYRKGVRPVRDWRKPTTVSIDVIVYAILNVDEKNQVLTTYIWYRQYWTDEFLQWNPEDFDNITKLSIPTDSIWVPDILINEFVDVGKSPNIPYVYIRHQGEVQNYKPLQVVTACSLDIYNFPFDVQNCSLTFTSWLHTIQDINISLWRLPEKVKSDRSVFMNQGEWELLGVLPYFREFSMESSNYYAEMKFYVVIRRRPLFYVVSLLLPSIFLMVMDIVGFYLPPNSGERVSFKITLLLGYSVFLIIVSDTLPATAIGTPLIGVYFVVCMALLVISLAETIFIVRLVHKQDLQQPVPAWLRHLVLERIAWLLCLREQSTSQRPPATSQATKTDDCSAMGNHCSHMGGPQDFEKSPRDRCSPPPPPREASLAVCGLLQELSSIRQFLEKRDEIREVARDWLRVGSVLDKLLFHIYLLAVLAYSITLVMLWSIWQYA

[16] = tested on: Mus musculus; test: Antidepressant activity in po dosed mouse assessed as decrease in immobility administered 30 mins prior to testing by tail suspension test relative to vehicle control; format: functional, organism-based; summary of the method: as §2

Histamine H2 receptor (Homo sapiens), sequence (P25021 whole entry): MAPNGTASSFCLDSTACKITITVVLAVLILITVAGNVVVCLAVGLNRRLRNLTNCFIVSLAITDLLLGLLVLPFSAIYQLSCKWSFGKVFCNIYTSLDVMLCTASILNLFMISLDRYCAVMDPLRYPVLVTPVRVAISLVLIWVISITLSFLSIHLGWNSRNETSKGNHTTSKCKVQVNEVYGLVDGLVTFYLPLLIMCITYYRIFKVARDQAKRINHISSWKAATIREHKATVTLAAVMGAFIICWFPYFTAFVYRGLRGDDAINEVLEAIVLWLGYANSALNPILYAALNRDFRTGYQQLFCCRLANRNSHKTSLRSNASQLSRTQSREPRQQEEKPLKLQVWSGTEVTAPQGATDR
D(3) dopamine receptor (Homo sapiens), sequence (P35462 whole entry): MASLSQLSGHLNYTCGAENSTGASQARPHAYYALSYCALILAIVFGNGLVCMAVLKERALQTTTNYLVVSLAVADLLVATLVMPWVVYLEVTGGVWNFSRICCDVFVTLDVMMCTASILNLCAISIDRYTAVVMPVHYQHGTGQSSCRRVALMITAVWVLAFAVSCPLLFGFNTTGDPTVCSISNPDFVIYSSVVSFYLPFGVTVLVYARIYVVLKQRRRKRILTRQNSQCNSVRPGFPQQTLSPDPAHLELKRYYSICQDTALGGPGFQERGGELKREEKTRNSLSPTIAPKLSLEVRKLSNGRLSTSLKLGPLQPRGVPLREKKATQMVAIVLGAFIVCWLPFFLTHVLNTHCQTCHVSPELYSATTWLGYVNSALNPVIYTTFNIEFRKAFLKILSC
5-hydroxytryptamine receptor 7 (Homo sapiens), sequence (P34969 whole entry): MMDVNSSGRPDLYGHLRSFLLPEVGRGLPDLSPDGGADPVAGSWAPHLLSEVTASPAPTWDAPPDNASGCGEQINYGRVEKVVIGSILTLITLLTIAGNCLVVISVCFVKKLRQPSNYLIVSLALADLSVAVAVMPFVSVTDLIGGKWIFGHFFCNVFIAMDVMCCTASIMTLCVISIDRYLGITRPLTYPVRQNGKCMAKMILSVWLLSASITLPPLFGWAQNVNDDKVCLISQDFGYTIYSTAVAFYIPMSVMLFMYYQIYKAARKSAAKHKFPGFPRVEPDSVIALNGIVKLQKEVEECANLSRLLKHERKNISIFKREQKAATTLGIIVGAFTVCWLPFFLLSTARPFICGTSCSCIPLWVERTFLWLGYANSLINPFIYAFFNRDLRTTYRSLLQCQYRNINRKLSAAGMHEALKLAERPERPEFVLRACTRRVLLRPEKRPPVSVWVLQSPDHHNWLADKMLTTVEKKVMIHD
Sodium-dependent dopamine transporter, sequence (Q01959 whole entry): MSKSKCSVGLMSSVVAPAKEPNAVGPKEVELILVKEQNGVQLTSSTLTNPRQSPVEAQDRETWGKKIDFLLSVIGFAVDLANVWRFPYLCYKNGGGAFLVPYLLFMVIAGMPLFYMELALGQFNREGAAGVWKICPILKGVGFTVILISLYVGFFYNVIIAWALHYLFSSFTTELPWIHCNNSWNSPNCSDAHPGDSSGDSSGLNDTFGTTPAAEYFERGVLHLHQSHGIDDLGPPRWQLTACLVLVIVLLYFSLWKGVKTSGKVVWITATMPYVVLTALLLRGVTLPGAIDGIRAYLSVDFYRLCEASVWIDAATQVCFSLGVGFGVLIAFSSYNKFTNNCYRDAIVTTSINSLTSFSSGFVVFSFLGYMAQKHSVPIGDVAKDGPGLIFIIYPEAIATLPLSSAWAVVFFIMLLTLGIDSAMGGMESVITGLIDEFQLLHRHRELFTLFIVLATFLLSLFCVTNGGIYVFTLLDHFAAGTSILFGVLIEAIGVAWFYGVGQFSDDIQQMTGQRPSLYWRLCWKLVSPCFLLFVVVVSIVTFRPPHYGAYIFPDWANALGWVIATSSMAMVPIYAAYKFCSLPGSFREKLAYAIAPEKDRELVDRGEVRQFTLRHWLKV
Beta-1 adrenergic receptor (Homo sapiens), sequence (P08588 whole entry, looked up): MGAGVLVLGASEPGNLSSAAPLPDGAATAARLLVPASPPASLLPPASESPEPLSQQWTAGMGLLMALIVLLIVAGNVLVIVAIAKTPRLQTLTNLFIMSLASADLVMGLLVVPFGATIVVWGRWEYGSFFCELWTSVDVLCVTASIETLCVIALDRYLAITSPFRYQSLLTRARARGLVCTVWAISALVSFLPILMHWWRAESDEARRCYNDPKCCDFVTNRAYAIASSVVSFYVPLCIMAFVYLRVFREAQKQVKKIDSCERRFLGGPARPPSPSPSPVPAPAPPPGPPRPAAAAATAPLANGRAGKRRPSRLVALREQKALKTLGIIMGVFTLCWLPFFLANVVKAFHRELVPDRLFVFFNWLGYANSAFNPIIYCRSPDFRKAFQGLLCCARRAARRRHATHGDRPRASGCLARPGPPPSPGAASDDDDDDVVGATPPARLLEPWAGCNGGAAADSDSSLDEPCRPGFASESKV
5-hydroxytryptamine receptor 2A (Homo sapiens), sequence (P28223 whole entry): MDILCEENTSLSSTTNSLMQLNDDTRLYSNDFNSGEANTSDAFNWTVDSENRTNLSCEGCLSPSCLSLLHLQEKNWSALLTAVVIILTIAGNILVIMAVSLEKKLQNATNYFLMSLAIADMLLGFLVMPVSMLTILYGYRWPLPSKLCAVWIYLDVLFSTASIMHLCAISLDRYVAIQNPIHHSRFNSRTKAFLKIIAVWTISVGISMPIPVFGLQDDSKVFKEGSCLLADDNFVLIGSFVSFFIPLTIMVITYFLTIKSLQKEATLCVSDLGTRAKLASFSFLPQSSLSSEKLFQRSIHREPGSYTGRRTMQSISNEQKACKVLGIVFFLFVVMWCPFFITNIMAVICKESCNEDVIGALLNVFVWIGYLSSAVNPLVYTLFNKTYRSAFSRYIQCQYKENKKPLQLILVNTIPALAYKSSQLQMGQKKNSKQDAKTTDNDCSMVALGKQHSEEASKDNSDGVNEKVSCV
Histamine H1 receptor (Cavia porcellus), sequence (P31389 whole entry): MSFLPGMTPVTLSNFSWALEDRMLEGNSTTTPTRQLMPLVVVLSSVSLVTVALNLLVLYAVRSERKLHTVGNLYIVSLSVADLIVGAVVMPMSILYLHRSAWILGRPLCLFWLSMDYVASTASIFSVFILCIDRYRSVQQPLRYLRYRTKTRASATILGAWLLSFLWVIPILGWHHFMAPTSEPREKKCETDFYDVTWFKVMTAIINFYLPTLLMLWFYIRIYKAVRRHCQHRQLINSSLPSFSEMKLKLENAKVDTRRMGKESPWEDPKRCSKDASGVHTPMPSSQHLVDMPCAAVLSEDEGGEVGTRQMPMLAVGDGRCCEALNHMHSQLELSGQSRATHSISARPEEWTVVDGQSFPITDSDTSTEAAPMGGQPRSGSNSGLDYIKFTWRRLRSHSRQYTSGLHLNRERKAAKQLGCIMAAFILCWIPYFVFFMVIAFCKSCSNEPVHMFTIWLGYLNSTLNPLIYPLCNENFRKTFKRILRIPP
Sodium-dependent noradrenaline transporter, sequence (P23975 whole entry): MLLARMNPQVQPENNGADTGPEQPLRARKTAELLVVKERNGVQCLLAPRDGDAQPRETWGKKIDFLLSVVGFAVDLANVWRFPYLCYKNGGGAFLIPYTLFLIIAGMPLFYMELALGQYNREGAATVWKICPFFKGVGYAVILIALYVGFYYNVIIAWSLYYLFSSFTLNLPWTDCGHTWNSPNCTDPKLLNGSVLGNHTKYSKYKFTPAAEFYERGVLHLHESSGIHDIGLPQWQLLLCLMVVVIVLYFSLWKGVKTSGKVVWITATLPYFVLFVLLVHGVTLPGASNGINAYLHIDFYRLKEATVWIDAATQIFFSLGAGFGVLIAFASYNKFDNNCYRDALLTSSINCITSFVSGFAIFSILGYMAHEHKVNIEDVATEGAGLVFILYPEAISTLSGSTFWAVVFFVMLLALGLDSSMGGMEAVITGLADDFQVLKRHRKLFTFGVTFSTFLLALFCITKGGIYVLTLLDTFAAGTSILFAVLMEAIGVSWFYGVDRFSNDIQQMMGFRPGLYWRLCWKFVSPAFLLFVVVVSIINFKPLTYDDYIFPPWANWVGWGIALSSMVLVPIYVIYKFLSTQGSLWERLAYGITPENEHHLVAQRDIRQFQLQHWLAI
Sodium-dependent serotonin transporter, sequence (P31645 whole entry): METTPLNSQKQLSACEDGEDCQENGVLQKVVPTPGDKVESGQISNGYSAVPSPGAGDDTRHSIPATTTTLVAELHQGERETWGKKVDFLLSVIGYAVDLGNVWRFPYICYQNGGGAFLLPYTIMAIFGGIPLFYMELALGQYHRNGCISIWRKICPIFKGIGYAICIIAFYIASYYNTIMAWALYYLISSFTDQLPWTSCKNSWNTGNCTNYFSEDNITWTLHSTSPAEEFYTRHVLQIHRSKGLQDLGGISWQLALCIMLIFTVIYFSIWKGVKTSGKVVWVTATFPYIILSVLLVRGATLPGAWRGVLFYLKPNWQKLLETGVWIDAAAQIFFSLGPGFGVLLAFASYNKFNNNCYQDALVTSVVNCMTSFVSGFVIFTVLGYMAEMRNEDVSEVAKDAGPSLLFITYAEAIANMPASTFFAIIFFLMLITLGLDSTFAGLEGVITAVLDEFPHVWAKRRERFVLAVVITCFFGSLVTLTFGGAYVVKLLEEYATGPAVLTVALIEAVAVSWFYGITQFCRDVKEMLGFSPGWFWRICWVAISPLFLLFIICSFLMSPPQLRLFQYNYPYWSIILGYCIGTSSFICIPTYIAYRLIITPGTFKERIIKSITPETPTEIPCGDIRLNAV

| inhibition [1] [%] | inhibition [2] [%] | inhibition [3] [%] | inhibition [4] [%] | IC50 [5] [nM] | IC50 [6] [nM] | inhibition [7] [%] | inhibition [10] [%] | inhibition [11] [%] | inhibition [12] [%] | IC50 [13] [nM] | inhibition [14] [%] | inhibition [15] [%] | Compound | Activity [8] | Activity [9] [%] | Activity [16] |
| --- | --- | --- | --- | --- | --- | --- | --- | --- | --- | --- | --- | --- | --- | --- | --- | --- |
| 10.3 | 10.3 | 15.6 | 31.2 | 425 | 178 | 58.9 | 4.8 | 0.5 | 16.2 | 689 | 35.6 | 25.1 | OC(CCN1CC=C(Cc2ccccc2)CC1)c1ccc(Cl)c(Cl)c1 (racemic) | Non-toxic | 24 | – |
| 1.2 | 65.4 | 8.2 | 0.1 | 255 | 327 | 41.2 | 31.5 | 43.5 | 32.5 | 491 | 0.8 | 10.6 | OC(CCN1CC=C(Cc2ccccc2)CC1)c1cc2ccccc2s1 (racemic) | Non-toxic | 14 | – |
| 4.6 | 27.3 | 6.7 | 12.5 | 337 | 265 | 15.3 | 0.9 | 19.2 | 43.5 | 564 | 84.3 | 14.1 | OC(CCN1CCC(O)(Cc2ccccc2)CC1)c1ccc(Cl)c(Cl)c1 (racemic) | Non-toxic | 33 | Dose-dependent effect |
| 3.5 | 33.4 | 14.9 | 45.3 | 171 | 385 | 33.4 | 42.6 | 29.7 | 27.3 | 566 | 51.2 | 8.3 | OC(CCN1CC=C(Cc2ccccc2)CC1)c1csc2ccccc12 (racemic) | Non-toxic | 32 | Dose-dependent effect |
| 11.3 | 46.5 | 33.2 | 10.6 | 265 | 420 | 46.7 | 15.6 | 5.8 | 32.9 | 346 | 45.6 | 0.5 | COc1ccc2cc(C(O)CCN3CC=C(Cc4ccccc4)CC3)ccc2c1Cl (racemic) | Non-toxic | 21 | Dose-dependent effect |
